Measurements as given in ChEMBL document CHEMBL1287728, “Potent and highly selective DP1 antagonists with 2,3,4,9-tetrahydro-1H-carbazole as pharmacophore” (Bioorg Med Chem Lett, 2010).

Tests used:
[1] = biological target: T1, Prostaglandin D2 receptor (Homo sapiens, UniProt Q13258); assay: Antagonist activity at prostanoid DP1 receptor; type: functional
T1 sequence (Q13258 whole entry): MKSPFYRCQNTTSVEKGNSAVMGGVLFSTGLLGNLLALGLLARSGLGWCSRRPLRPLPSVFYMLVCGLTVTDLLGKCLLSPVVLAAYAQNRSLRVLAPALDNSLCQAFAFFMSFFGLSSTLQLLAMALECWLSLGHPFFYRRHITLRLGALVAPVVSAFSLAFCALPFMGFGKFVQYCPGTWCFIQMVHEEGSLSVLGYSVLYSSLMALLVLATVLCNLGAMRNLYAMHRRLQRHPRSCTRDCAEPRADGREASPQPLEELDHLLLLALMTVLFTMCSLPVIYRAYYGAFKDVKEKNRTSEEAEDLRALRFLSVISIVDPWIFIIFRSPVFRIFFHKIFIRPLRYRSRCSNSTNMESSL

[2] = biological target: T2, Thromboxane A2 receptor (Homo sapiens, UniProt P21731); assay: Antagonist activity at prostanoid TP receptor; type: functional
T2 sequence (P21731 whole entry): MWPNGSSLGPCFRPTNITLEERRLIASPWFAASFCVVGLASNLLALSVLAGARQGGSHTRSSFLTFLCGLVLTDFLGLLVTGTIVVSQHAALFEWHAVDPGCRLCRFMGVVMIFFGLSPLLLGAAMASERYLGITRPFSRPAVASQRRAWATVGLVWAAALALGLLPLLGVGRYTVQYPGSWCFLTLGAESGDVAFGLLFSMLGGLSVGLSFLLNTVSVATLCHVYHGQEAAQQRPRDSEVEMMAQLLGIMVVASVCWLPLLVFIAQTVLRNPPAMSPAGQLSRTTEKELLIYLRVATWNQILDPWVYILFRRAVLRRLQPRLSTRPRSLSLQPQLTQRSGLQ

[3] = Chemical stability of compound in 0.01N HCl after 2 hrs; type: physicochemical; details: read-out: Stability
In short: (§1)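 Compound incubated in 0.01 N HCl at 37 °C; percent of compound recovered after 2 h or 6 h.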

[4] = biological target: T3, Prostaglandin E2 receptor EP1 subtype (Homo sapiens, UniProt P34995); assay: Binding affinity to prostanoid receptor EP1 receptor
T3 sequence (P34995 whole entry): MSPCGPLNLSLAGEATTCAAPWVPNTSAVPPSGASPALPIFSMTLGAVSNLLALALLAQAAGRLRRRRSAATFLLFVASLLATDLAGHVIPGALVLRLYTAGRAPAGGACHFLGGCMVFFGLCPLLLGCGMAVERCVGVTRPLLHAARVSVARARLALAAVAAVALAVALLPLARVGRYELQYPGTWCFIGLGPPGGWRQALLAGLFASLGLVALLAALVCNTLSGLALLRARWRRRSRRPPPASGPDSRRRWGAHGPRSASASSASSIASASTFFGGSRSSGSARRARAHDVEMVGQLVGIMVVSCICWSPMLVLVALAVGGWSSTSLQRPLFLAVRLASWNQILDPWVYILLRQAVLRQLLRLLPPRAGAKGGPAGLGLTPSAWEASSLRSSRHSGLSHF

[5] = biological target: Prostaglandin E2 receptor EP2 subtype (Homo sapiens, UniProt P43116); assay: Binding affinity to prostanoid receptor EP2 receptor
[6] = biological target: T4, Prostaglandin E2 receptor EP3 subtype (Homo sapiens, UniProt P43115); assay: Binding affinity to prostanoid receptor EP3 receptor
T4 sequence (P43115 whole entry): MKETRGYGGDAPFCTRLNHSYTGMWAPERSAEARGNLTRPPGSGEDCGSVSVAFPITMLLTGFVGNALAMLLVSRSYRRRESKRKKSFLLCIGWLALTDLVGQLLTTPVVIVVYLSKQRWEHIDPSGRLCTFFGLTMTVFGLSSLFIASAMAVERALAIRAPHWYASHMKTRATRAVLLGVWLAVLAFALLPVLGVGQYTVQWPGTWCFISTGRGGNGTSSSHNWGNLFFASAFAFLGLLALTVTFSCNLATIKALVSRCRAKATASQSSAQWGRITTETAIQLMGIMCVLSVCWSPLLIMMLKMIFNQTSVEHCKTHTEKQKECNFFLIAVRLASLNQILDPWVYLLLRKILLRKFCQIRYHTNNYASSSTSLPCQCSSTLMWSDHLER

[7] = biological target: Prostaglandin E2 receptor EP4 subtype (Homo sapiens, UniProt P35408); assay: Binding affinity to prostanoid receptor EP4 receptor
[8] = biological target: Prostaglandin F2-alpha receptor (Homo sapiens, UniProt P43088); assay: Binding affinity to prostanoid receptor FP receptor
[9] = biological target: Prostacyclin receptor (Homo sapiens, UniProt P43119); assay: Binding affinity to prostanoid receptor IP receptor
[10] = Selectivity ratio of Ki for prostanoid DP1 receptor to Ki for prostanoid EP3 receptor
[11] = biological target: T1, Prostaglandin D2 receptor; assay: Antagonist activity at prostanoid DP1 receptor in human platelet assessed as inhibition of PGD2 induced accumulation of cAMP; type: functional
In short: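 Human platelet-rich plasma; cAMP accumulation induced by PGD₂, measured with antagonist present; IC₅₀ reported.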

[12] = species: Homo sapiens; assay: Selectivity ratio of IC50 for prostanoid DP1 receptor to IC50 for TP receptor in human platelet
In short: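 Ratio of IC₅₀ values from two human platelet-rich plasma assays: PGD₂-induced cAMP accumulation (DP1) and U46619-induced platelet aggregation (TP).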

[13] = Chemical stability of compound in 0.01N HCl after 6 hrs; type: physicochemical; details: read-out: Stability; in short: as §1

Chain of Prostaglandin E2 receptor EP4 subtype (P35408 whole entry): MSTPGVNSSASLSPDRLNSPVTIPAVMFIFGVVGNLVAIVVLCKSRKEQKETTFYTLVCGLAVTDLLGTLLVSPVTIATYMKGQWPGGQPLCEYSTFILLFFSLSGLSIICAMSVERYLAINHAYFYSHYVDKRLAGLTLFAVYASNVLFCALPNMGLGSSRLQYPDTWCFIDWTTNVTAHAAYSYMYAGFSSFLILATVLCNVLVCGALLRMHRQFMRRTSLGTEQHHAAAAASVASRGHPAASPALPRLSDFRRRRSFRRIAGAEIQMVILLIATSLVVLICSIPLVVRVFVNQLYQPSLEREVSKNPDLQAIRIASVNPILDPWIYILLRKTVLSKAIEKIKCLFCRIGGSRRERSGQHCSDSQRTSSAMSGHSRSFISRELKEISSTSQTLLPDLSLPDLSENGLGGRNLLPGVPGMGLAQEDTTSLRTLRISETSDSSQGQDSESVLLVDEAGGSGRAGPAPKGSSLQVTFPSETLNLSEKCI
Chain of Prostaglandin E2 receptor EP2 subtype (P43116 whole entry): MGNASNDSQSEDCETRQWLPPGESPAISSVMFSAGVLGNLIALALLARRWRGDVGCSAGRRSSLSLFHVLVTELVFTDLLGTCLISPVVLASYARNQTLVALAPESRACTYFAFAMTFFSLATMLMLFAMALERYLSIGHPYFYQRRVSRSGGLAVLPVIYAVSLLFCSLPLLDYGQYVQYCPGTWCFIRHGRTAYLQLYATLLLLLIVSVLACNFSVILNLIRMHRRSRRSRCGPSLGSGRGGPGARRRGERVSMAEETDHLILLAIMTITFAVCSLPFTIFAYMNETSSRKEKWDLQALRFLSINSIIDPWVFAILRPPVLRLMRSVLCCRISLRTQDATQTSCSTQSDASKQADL
Chain of Prostaglandin F2-alpha receptor (P43088 whole entry): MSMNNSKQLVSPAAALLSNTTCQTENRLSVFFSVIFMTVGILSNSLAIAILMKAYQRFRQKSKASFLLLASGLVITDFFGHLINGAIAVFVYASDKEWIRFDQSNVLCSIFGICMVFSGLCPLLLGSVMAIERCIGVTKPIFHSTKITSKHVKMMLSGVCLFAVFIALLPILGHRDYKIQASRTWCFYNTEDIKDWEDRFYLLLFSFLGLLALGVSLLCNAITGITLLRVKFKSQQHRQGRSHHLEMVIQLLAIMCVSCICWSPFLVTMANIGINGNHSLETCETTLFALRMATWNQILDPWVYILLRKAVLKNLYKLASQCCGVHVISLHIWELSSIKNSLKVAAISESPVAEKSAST
Chain of Prostacyclin receptor (P43119 whole entry): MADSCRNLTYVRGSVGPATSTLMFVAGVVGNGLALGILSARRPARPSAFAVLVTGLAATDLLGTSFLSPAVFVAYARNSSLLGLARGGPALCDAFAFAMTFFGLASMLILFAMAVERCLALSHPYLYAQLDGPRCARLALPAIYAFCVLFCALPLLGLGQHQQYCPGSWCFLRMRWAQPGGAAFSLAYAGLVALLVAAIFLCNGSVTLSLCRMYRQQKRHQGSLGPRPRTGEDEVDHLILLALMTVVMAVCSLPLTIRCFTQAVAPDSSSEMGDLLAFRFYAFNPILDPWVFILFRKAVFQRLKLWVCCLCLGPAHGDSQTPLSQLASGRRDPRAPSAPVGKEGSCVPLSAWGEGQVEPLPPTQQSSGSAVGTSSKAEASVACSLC

| Compound | Ki [1] [nM] | Ki [2] [nM] | further results |
| --- | --- | --- | --- |
| C[C@@H](c1ccc(F)cc1)n1c2c(c3cc(F)cc(S(C)(=O)=O)c31)CCC[C@@H]2CC(=O)O | 0.33 | 100 | – |
| CS(=O)(=O)c1cc(F)cc2c3c(n([C@H](c4ccc(Cl)cc4)C(F)F)c12)[C@@H](CC(=O)O)CCC3 | 0.36 | 130 | – |
| C[C@@H](c1ccc(Cl)c(F)c1)n1c2c(c3cc(F)cc(S(C)(=O)=O)c31)CCC[C@@H]2CC(=O)O | 0.38 | 200 | – |
| CS(=O)(=O)c1cc(F)cc2c3c(n(Cc4ccc(Cl)cc4)c12)C(CC(=O)O)CCC3 (racemic) | 0.89 | 2.51 | – |
| C[C@@H](c1ccc(Cl)cc1F)n1c2c(c3cc(F)cc(S(C)(=O)=O)c31)CCC[C@@H]2CC(=O)O | 0.41 | 270 | – |
| CS(=O)(=O)c1cc(F)cc2c3c(n([C@@H](CF)c4ccc(Cl)cc4)c12)[C@@H](CC(=O)O)CCC3 | 0.39 | 138 | – |
| C[C@@H](c1ccc(C#N)cc1)n1c2c(c3cc(F)cc(S(C)(=O)=O)c31)CCC[C@@H]2CC(=O)O | 0.51 | 93 | – |
| C[C@@H](c1ccc(S(C)(=O)=O)cc1)n1c2c(c3cc(F)cc(S(C)(=O)=O)c31)CCC[C@@H]2CC(=O)O | 16.5 | 1480 | – |
| C[C@@H](c1ccc(Cl)c(Cl)c1)n1c2c(c3cc(F)cc(S(C)(=O)=O)c31)CCC[C@@H]2CC(=O)O | 0.33 | 112 | – |
| C[C@@H](c1ccc(C(F)(F)F)cc1)n1c2c(c3cc(F)cc(S(C)(=O)=O)c31)CCC[C@@H]2CC(=O)O | 0.43 | 338 | Ki [4]: 4590 nM; Ki [5]: 2270 nM; Ki [6]: 830 nM; Ki [7]: 6610 nM; Ki [8]: 4320 nM; Ki [9]: 15500 nM; Ratio [10]: 1900; IC50 [11]: 2.5 nM; Ratio [12]: 7760; remaining at 6 h [13]: 99.6% |

Further lines, with some results ahead:

| Ki [1] [nM] | Ki [2] [nM] | Compound | further results |
| --- | --- | --- | --- |
| 0.31 | 292 | C[C@@H](c1cccc(Cl)c1)n1c2c(c3cc(F)cc(S(C)(=O)=O)c31)CCC[C@@H]2CC(=O)O | – |
| 0.38 | 106 | C[C@@H](c1ccc(Br)cc1)n1c2c(c3cc(F)cc(S(C)(=O)=O)c31)CCC[C@@H]2CC(=O)O | – |
| 0.36 | 362 | C[C@@H](c1ccccc1)n1c2c(c3cc(F)cc(S(C)(=O)=O)c31)CCC[C@@H]2CC(=O)O | – |
| 0.75 | 184 | C[C@@H](c1ccc(Cl)cc1)n1c2c(c3cc(F)cc(S(C)(=O)=O)c31)CCC[C@@H]2CC(=O)O | remaining at 2 h [3]: 79% |
| 12 | – | CC(c1ccc(Cl)cc1)n1c2c(c3cc(F)cc(S(C)(=O)=O)c31)CCCC2CC(=O)O (single isomer, unassigned; fast eluting) | – |
| 1.3 | – | CC(c1ccc(Cl)cc1)n1c2c(c3cc(F)cc(S(C)(=O)=O)c31)CCCC2CC(=O)O (single isomer, unassigned; slow-eluting) | – |
